Results on one compound are retold here after ChEMBL document CHEMBL4680093 (J Med Chem, 2016).

For series [1], the target named is T1, UDP-glucuronosyltransferase 1A1 (Homo sapiens, UniProt P22309).
T1 sequence (P22309 whole entry): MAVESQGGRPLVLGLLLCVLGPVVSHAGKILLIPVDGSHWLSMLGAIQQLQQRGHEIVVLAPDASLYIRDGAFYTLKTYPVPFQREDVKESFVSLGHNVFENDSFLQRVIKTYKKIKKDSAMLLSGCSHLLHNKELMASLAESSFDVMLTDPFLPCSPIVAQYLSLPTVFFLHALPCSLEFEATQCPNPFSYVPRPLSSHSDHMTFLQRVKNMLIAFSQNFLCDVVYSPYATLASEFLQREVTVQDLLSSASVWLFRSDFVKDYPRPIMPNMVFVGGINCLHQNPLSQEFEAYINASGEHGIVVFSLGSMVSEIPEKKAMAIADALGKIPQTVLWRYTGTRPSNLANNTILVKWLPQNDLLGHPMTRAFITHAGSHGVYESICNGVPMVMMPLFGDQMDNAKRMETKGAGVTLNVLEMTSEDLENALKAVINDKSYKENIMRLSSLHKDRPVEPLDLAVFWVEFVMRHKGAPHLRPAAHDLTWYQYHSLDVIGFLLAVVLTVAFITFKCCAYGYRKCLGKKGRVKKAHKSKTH
As to the kind of experiment: Inhibition of UGT1A1 (unknown origin). It is filed as ADME.

Series [2] addresses T2, 11-beta-hydroxysteroid dehydrogenase type 2 (Homo sapiens) (UniProt P80365).
T2 sequence (whole entry): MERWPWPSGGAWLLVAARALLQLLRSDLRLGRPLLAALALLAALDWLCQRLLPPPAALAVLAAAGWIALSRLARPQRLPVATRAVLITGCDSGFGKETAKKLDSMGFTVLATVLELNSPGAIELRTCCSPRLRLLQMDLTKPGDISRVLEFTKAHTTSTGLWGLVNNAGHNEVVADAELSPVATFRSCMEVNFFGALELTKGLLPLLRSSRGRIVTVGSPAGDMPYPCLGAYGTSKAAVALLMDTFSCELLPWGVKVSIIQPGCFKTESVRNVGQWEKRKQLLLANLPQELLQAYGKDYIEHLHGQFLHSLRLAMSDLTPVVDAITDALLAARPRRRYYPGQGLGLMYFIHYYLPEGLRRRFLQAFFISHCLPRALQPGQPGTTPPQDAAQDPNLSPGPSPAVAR
As to the kind of experiment: Inhibition of human 11beta-HSD2 expressed in microsomes at 1 uM relative to control. The settings on record: Microsome.

Series [3] is described as follows: Oral bioavailability in dog at 4 mg/kg. It is filed as ADME, organism-based, Canis lupus familiaris. Conditions: in vivo. The procedure, abridged: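 Single-dose PK study. The iv dose was given in 10% hydroxypropyl-β-cyclodextrin and the oral dose in 0.5% methylcellulose/1% Tween80. Mouse and rat received 1 mg/kg iv and 5 mg/kg po. Dog received 0.5 mg/kg iv and 4 mg/kg po. CL, Vss, t1/2, AUC, Cmax, tmax and F were derived.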

For series [4], the species on record is Homo sapiens. As to the kind of experiment: Selectivity index, ratio of IC50 for human 11beta-HSD2 to IC50 for human 11beta-HSD1.
The target in series [5] is T3, 11-beta-hydroxysteroid dehydrogenase type 2 (Homo sapiens, UniProt P80365).
T3 sequence (P80365 whole entry): T2 sequence (whole entry)
The series can be described thus: Inhibition of human 11beta-HSD2 expressed in microsomes. Also noted: species or system Microsome.

Series [6] can be described thus: In-vivo inhibition of 11beta-HSD1 activity in C57BL/6 mouse epididymal fat assessed as reduction in cortisone to-cortisol conversion at 3 mg/kg, po measured after 6 hrs by ELISA. It is filed as functional. The settings on record: C57BL/6, Epididymal fat pad. The procedure, abridged: (§1)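 Male C57BL/6 mice dosed orally once at 3, 10 or 30 mg/kg in sterile water containing 0.5% methylcellulose and 1% Tween80, then sacrificed at 2 or 6 h. Liver and epididymal fat pads incubated ex vivo in culture medium containing cortisone. Cortisol formed was measured by ELISA and reported as % inhibition versus vehicle.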
(In an ELISA, binding on a coated surface is turned into a signal by an enzyme label.)

Series [7] in a line: AUC in dog at 4 mg/kg, po. It is filed as ADME, organism-based, Canis lupus familiaris. Also on record: dose 4 mg/kg. The settings on record: in vivo.
Series [8] can be described thus: In-vivo inhibition of 11beta-HSD1 activity in C57BL/6 mouse liver assessed as reduction in cortisone to-cortisol conversion at 3 mg/kg, po measured after 2 hrs by ELISA. It is filed as functional. The settings on record: C57BL/6, Liver. The procedure, abridged:
as §1

Series [9] in a line: Half life in rat at 1 mg/kg, iv. It counts as ADME, organism-based. The settings on record: in vivo.
For series [10], the target named is Cytochrome P450 2D6 (Homo sapiens, UniProt P10635). The series can be described thus: Inhibition of CYP2D6 in pooled human liver microsomes using dextromethorphan as substrate in presence of NADPH incubated for 10 mins by LC-MS/MS analysis. (Liver microsomes are a subcellular fraction often used to study metabolism.)
Series [11] is described as follows: Clearance in dog at 0.5 mg/kg, iv. Conditions: in vivo. It is filed as ADME, organism-based, Canis lupus familiaris.
Series [12] in a line: Reduction in nonfasting blood glucose level in C57BL/6-Lep^ob (ob/ob) mouse at 20 mg/kg, po dosed once daily for 25 days and co-treated with 300 mg/kg. po QD for 25 days metformin relative to control. Also noted: scale not given: the % may be the effect or the level left. Conditions: time 25 day.
Series [13] in a line: In-vivo inhibition of 11beta-HSD1 activity in C57BL/6 mouse epididymal fat assessed as reduction in cortisone to-cortisol conversion at 10 mg/kg, po measured after 6 hrs by ELISA. It is filed as functional. The settings on record: C57BL/6, Epididymal fat pad. The procedure, abridged:
as §1

A short description of series [14]: Drug level in mouse plasma at 10 mg/kg, po measured after 2 hrs post dose. It counts as ADME, organism-based. Conditions: in vivo. The procedure, abridged:
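C57BL/6 mice given a single oral 10 mg/kg dose in 0.5% methylcellulose plus 1% Tween80. Sacrifice at 2 h post-dose, with collection of brain, liver, adipose and plasma. Compound concentration expressed as nmol/g, along with tissue/plasma ratio.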

The subject of series [15] is Mus musculus. The series can be described thus: In-vivo inhibition of 11beta-HSD1 activity in C57BL/6 mouse liver assessed as reduction in cortisone to-cortisol conversion at 3 to 30 mg/kg, po measured after 2 to 6 hrs by ELISA. It is filed as functional, organism-based. Conditions: dose 3-30 mg/kg, time 2-6 hrs. The procedure, abridged: as §1
Series [16] is described as follows: Toxicity in male mouse during 4-week repeated once daily oral-dose toxicity study. Conditions: in vivo, time 4 weeks. The procedure, abridged:
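Mice of both sexes were dosed orally once daily for 4 weeks at 40, 100, 250 and 625 mg/kg. Toxicity was assessed and the NOAEL determined.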

The target of series [17] is Cytochrome P450 2C9 (Homo sapiens, UniProt P11712). The series can be described thus: Inhibition of CYP2C9 in pooled human liver microsomes using diclofenac as substrate in presence of NADPH incubated for 10 mins by LC-MS/MS analysis.
Series [18] in a line: Toxicity in dog assessed as induction of abnormal changes in respiratory system up to 400 mg/kg, po. It counts as organism-based, Canis lupus familiaris. Conditions: in vivo. The procedure, abridged:
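Dogs fitted with telemetry were given oral doses of up to 400 mg/kg. Cardiovascular and respiratory systems were monitored for abnormal changes.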

Sequence of Cytochrome P450 2C9 (P11712 whole entry): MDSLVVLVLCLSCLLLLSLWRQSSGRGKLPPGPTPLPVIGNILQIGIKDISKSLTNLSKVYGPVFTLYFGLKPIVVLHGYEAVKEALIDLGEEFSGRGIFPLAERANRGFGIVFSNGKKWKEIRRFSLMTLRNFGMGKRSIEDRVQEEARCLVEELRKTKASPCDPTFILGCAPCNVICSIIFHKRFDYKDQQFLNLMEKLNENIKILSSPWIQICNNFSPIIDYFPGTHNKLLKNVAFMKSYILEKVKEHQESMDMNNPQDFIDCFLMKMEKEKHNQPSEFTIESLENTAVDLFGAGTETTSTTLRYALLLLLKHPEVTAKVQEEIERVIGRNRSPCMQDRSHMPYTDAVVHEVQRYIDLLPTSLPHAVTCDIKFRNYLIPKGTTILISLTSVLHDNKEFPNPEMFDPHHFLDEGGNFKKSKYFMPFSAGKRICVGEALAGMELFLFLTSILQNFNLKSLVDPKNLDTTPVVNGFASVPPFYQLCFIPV
Sequence of Cytochrome P450 2D6 (P10635 whole entry): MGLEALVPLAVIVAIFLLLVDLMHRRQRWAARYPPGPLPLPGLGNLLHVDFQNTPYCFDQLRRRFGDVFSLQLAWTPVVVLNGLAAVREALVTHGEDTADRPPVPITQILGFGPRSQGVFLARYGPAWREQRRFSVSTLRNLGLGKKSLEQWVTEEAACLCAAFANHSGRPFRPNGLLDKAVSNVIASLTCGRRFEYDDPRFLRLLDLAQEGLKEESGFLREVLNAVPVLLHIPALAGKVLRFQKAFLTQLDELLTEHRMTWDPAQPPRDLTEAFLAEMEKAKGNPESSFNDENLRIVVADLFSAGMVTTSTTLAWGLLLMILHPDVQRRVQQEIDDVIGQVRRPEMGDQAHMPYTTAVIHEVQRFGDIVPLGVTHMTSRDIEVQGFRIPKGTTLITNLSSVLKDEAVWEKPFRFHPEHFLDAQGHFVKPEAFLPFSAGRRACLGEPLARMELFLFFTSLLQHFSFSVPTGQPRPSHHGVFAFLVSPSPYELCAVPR

`C[C@@H]1CN(c2ccc(S(C)(=O)=O)cc2F)CCN1c1nccc(C(=O)NC2C3CC4CC2CC(O)(C4)C3)n1` (stereo partly drawn): the IC50 – broadly, the concentration at which inhibition is half-maximal – was 5.6 µM in [1], > 10 µM in [5], > 10 µM in series [10] and > 10 µM in series [17]. The inhibition (usually the relative decrease from the control value, in per cent) in [2] was 6%; in series [15], “Dose-dependent effect”. Also, the bioavailability (as a rule, dose-corrected exposure relative to a reference, in per cent) in [3] turned out to be 98%. In series [4], the Ratio IC50 was > 3000. Also, the inhibition in vivo (as a rule, the relative decrease from the control value, in per cent) at 3 mg/kg in series [6] amounted to 84%; in series [8] it was 74%. Also, in series [7], the AUC (commonly concentration integrated over time) came out at 11500 ng·h/mL. For the same compound, in [9], the half-life (in general, how long it takes for the measured level to halve) was 1.8 h. The clearance (commonly a measure of how efficiently the substance is removed, as volume per time) in series [11] was 6 mL/min/kg. In addition, the Activity in [12] is reported as 33%; in [18], “Non-Toxic”. In addition, the inhibition in vivo at 10 mg/kg in series [13] amounted to 93%. In addition, the Cp in series [14] stood at 10.6 nmol/g. Besides, in [16], the NOAEL (usually the highest tested level that showed no adverse finding) at 672 h stood at 625 mg/kg.
